From ChEMBL document CHEMBL1135740, “Design, synthesis, and activity of a novel series of factor Xa inhibitors: optimization of arylamidine groups” (J Med Chem, 2002)

Experiments:
Coagulation factor X = Coagulation factor X (Homo sapiens, UniProt P00742); assay: Inhibitory constant against human coagulation factor Xa (fXa)
Serine protease 1 = target: T1, Serine protease 1 (Bos taurus, UniProt P00760); assay: Inhibitory constant against bovine trypsin for general specificity against serine proteases
T1 sequence (P00760 whole entry): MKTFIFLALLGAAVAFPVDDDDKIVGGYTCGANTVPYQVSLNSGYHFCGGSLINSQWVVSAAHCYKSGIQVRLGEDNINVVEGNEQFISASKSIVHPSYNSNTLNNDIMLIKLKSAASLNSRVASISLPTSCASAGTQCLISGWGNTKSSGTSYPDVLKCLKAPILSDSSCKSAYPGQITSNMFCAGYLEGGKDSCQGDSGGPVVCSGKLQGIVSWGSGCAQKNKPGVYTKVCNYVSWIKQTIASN

Prothrombin = Prothrombin (Homo sapiens, UniProt P00734); assay: Inhibitory constant against human coagulation factor II (thrombin) for selectivity within coagulation cascade
[1] = Plasma concentration after intravenous aministration at 30 min. (1 mg/kg, n=3); format: ADME, organism-based; conditions: rat
How it was run: (§1)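 Rats dosed intravenously at 1 mg/kg (n = 3). Plasma drug concentrations were measured at 30 min and at 1 h (60 min) and reported in µM.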

[2] = Plasma concentration after intravenous aministration at 1hr, (1 mg/kg, n=3); format: ADME, organism-based; conditions: rat; how it was run: as §1
[3] = Plasma concentration after oral aministration at 1 hr. (10 mg/kg); format: ADME, organism-based; conditions: rat
How it was run: (§2)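 Rats were dosed orally at 10 mg/kg. Plasma drug concentrations were measured at 1, 2 and 4 h and reported in µM.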

[4] = Plasma concentration after intravenous aministration at 60 min. (1 mg/kg, n=3); format: ADME, organism-based; conditions: rat; how it was run: as §1
[5] = Plasma concentration after oral aministration at 4 hr. (10 mg/kg); format: ADME, organism-based; conditions: rat; how it was run: as §2
[6] = Plasma concentration after oral aministration at 2 hr. (10 mg/kg); format: ADME, organism-based; conditions: rat; how it was run: as §2

Coagulation factor X, sequence (P00742 41-179 limits assumed): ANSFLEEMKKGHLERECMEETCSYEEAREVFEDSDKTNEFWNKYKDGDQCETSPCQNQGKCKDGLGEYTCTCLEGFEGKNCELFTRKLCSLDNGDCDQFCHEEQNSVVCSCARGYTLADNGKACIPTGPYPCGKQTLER
Coagulation factor X, sequence (P00742 235-488 limits assumed): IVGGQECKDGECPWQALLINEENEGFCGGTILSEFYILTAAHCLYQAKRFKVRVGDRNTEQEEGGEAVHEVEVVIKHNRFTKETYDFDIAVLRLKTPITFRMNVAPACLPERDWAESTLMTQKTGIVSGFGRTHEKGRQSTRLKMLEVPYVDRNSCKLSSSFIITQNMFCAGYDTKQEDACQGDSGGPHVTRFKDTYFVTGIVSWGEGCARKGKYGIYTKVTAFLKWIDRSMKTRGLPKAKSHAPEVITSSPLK

Row | SMILES | Ki (Coagulation factor X) | Ki (Serine protease 1) | Ki (Prothrombin) | also measured
1 | Cc1c(F)c(Oc2cccc(C(=N)N)c2)nc(Oc2cccc(-n3ccnc3)c2)c1F | 0.125 µM | 4.8 µM | > 5 µM | 
2 | Cc1nccn1-c1cccc(Oc2cc(C(=O)O)cc(Oc3cc(C(=N)N)ccc3O)n2)c1 | 0.008 µM | 0.58 µM | 0.68 µM | 
3 | Cc1c(F)c(Oc2cccc(C(=N)N)c2)nc(Oc2cccc(C(=O)O)c2)c1F | 5 µM | > 5 µM | > 5 µM | 
4 | N=C(N)c1ccc(O)c(Oc2cc(C(=O)O)cc(Oc3cccc(C4=NCCN4)c3)n2)c1 |  |  |  | concentration at 0.5 h [1]: 3000 nM; concentration at 1 h [2]: 1400 nM
5 | Cc1c(F)c(Oc2cccc(OC(C)C)c2)nc(Oc2cccc(C(=N)N)c2)c1F | 0.62 µM | 2.9 µM | 5.3 µM | 
6 | Cc1c(F)c(Oc2cccc(NS(C)(=O)=O)c2)nc(Oc2cccc(C(=N)N)c2)c1F | 3.8 µM | 1.9 µM | 4.9 µM | 
7 | N=C(N)c1cccc(Oc2cc(C(=O)O)cc(Oc3cccc(C(=N)N)c3)n2)c1 |  |  |  | concentration at 0.5 h [1]: 800 nM
8 | Cc1c(F)c(Oc2cccc(C(=N)N)c2)nc(Oc2cccc(C(=N)N)c2)c1F |  |  |  | concentration at 0.5 h [1]: 100 nM
9 | Cc1c(F)c(Oc2cccc(C(=N)N)c2)nc(Oc2cc(C(=O)N(C)C)cc(C(=O)N(C)C)c2)c1F | 0.16 µM | 1.6 µM | > 5 µM | 
10 | CN(C)C(=O)c1cccc(Oc2cc(C(=O)O)cc(Oc3cc(C(=N)N)ccc3O)n2)c1 | 0.0031 µM | 0.15 µM | 0.49 µM | 
11 | Cc1cn(-c2cccc(Oc3cc(C(=O)O)cc(Oc4cc(C(=N)N)ccc4O)n3)c2)cn1 | 0.013 µM | 0.16 µM | 0.65 µM | 
12 | Cc1c(F)c(Oc2cccc(C(=N)N)c2)nc(Oc2cccc(C(=O)N3CCCC3)c2)c1F | 0.22 µM | 2.8 µM | > 5 µM | 
13 | N=C(N)c1cccc(Oc2cc(C(=O)O)cc(Oc3cc(C(=N)N)ccc3O)n2)c1 | 0.006 µM | 0.52 µM | 5.1 µM | concentration at 0.5 h [1]: 1900 nM
14 | Cc1c(F)c(Oc2cccc(C(=N)N)c2)nc(Oc2cccc([N+](=O)[O-])c2)c1F | 2.5 µM | > 5 µM | > 5 µM | 
15 | CC1(C)CNC(c2cccc(Oc3cc(C(=O)O)cc(Oc4cc(C(=N)N)ccc4O)n3)c2)=N1 | 0.81 µM | 1.4 µM | > 5 µM | 
16 | Cc1c(F)c(Oc2cccc(C(=N)N)c2)nc(Oc2cccc(C(O)C(=O)N(C)C)c2)c1F (stereo unspecified) | 2.2 µM | 3.3 µM | > 5 µM | 
17 | CCOC(=O)c1cccc(Oc2nc(Oc3cccc(C(=N)N)c3)c(F)c(C)c2F)c1 | 5.2 µM | > 5 µM | > 5 µM | 
18 | Cc1c(F)c(Oc2cccc(C(=N)N)c2)nc(Oc2cccc(C(=O)N3CCCCC3)c2)c1F | 0.82 µM | 3 µM | > 5 µM | 
19 | CN1CCN=C1c1cccc(Oc2cc(C(=O)O)cc(Oc3cc(C(=N)N)ccc3O)n2)c1 |  |  |  | concentration at 1 h [3]: 1400 nM; concentration at 1 h [4]: 400 nM; concentration at 0.5 h [1]: 1100 nM; concentration at 4 h [5]: 100 nM; concentration at 2 h [6]: 200 nM
20 | Cc1c(F)c(Oc2cccc(CCC(=O)N(C)C)c2)nc(Oc2cccc(C(=N)N)c2)c1F | 1.3 µM | 4.9 µM | > 5 µM | 
21 | Cc1c(F)c(Oc2cccc(OC(F)(F)F)c2)nc(Oc2cccc(C(=N)N)c2)c1F | 1.8 µM | > 5 µM | > 5 µM | 

The next lines start with results.

Row | Ki (Coagulation factor X) | Ki (Serine protease 1) | Ki (Prothrombin) | SMILES | also measured
22 | > 5 µM | > 5 µM | > 5 µM | Cc1ccc(N(C)C)cc1Oc1nc(Oc2cccc(C(=N)N)c2)c(F)c(C)c1F | 
23 | > 5 µM | > 5 µM | > 5 µM | Cc1c(F)c(Oc2cccc(C(=O)N(C)C)c2)nc(Oc2cccc(C(=N)N)c2O)c1F | 
24 | > 5 µM | 3.4 µM | > 5 µM | Cc1c(F)c(Oc2cccc(C(=N)N)c2)nc(Oc2cc(C(=O)N(C)C)cc(O)c2O)c1F | 
25 | 0.023 µM | 1.1 µM | 1.2 µM | Cc1c(F)c(Oc2cccc(C(=O)N(C)C)c2)nc(Oc2cc(C(=N)N)cc(O)c2O)c1F | 
26 | 5.5 µM | > 5 µM | > 5 µM | Cc1c(F)c(Oc2cccc(N(C)C)c2)nc(Oc2cc(C(=N)N)ccc2NS(C)(=O)=O)c1F | 
27 | 0.16 µM | > 5 µM | > 5 µM | COc1c(O)cc(C(=N)N)cc1Oc1nc(Oc2cccc(C(=O)N(C)C)c2)c(F)c(C)c1F | 
28 | 3.3 µM | > 5 µM | > 5 µM | Cc1c(F)c(Oc2cccc(N)c2)nc(Oc2cccc(C(=N)N)c2)c1F | 
29 | > 5 µM | 2.1 µM | > 5 µM | COc1ccc(C(=O)N(C)C)cc1Oc1nc(Oc2cccc(C(=N)N)c2)c(F)c(C)c1F | 
30 | 0.32 µM | 5 µM | 0.95 µM | Cc1c(Oc2nc(Oc3cccc(C(=N)N)c3)c(F)c(C)c2F)cccc1N(C)C | 
31 | 0.5 µM | 1 µM | 5.3 µM | Cc1c(F)c(Oc2cccc(C(=N)N)c2)nc(Oc2ccc(Cl)c(N(C)C)c2)c1F | 
